# Measurements from ChEMBL document CHEMBL3297695, “Sesquiterpenoids from Pittocaulon filare” (2014).
# Key:
# Mus musculus [1] = assay: Antiinflammatory activity against TPA-induced CD1 mouse ear edema model assessed as neutrophil infiltration by measuring myeloperoxidase content at 1 umol/ear administered topically 10 mins prior to TPA challenge measured after 4 hrs relative to control; assay type: functional
# Method in brief: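 Male CD-1 mice (25−30 g), ear edema induced by TPA. Compounds were applied topically at 1 μmol/ear in acetone−CH2Cl2 (1:1). MPO activity, used as a marker of neutrophils, was measured in ear biopsies taken 4 h after application by an adapted Bradley/Suzuki method. Results are given as % MPO content, mean ± SEM, analysed by ANOVA with Dunnett test against control.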
# Mus musculus [2] = assay: Antiinflammatory activity against CD1 mouse ear edema model assessed as reduction of TPA-induced ear edema measured per ear administered topically 10 mins prior to TPA challenge measured after 4 hrs; assay type: functional
# Method in brief: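 Male CD-1 mice (25−30 g), housed at 27 ± 1 °C on a 12/12 h light−dark cycle with food and water ad libitum. Compounds were applied topically to the ear in acetone−CH2Cl2 (1:1). Edema was induced by TPA and quantified as the weight of ear biopsies taken 4 h after sample application. The ID50 is expressed in μmol/ear. Data are mean ± SEM.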
compound,measurement,setting,value
C=C1[C@H]2[C@@H](/C(=C/C)C(=O)[C@H]2OC(=O)[C@@H](C)CC)[C@H]([C@@]2(C)CO2)[C@@H](OC(=O)[C@@H](C)CC)[C@H]1OC(=O)/C=C(\C)CC,Activity,Mus musculus [1],11.07%
same,Activity,Mus musculus [2],Dose-dependent effect
same,ID50,Mus musculus [2],0.55 µmol
C=C1[C@H]2[C@@H]([C@@H]([C@@H](C)OC(C)=O)C(=O)[C@H]2OC(=O)[C@@H](C)CC)[C@H]([C@@]2(C)CO2)[C@@H](OC(=O)[C@@H](C)CC)[C@H]1OC(=O)/C=C(\C)CC,Activity,Mus musculus [1],19.05%
same,Activity,Mus musculus [2],Dose-dependent effect
same,ID50,Mus musculus [2],0.18 µmol
COc1ccc2c(c1)c(CC(=O)O)c(C)n2C(=O)c1ccc(Cl)cc1 [INDOMETHACIN],Activity,Mus musculus [1],8.83%
same,ID50,Mus musculus [2],0.24 µmol
C=C1[C@@H]2CC(=O)[C@H]([C@@H](C)OC(C)=O)[C@H]2[C@H](C(C)C)[C@@H](OC(=O)[C@@H](C)CC)[C@H]1OC(=O)/C=C(\C)CC,Activity,Mus musculus [1],12.67%
same,Activity,Mus musculus [2],Dose-dependent effect
same,ID50,Mus musculus [2],0.17 µmol
